In ChEMBL document CHEMBL1124956, “Renin inhibitors based on dipeptide analogues. Incorporation of the hydroxyethylene isostere at the P2/P3 sites” (J Med Chem, 1990):

Target: T1, Renin (Homo sapiens, UniProt P00797)
T1 sequence (P00797 whole entry): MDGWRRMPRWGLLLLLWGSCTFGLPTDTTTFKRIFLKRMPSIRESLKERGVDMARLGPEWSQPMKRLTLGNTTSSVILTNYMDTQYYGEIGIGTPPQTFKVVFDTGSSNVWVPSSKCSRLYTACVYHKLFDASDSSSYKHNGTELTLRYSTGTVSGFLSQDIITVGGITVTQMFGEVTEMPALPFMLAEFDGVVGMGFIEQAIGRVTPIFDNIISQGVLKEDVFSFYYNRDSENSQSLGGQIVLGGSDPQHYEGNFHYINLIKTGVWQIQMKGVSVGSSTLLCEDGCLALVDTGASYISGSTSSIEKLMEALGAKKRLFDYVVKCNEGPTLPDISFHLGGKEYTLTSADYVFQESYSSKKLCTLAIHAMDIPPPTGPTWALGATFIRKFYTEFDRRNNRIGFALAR
Assay: In vitro inhibitory activity against human renal renin using radioimmunoassay for angiotensin I production
Method in brief: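 Purified human renin enzyme, assayed in maleate buffer at pH 6.0. The remaining conditions follow a previously published protocol.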

Row | Structure (SMILES) | IC50
1 | C=C(C[C@H](O)[C@H](CC1CCCCC1)NC(=O)[C@@H](C[C@@H](O)[C@H](Cc1ccccc1)NC(=O)OC(C)(C)C)Cn1ccnn1)C(=O)NCC(C)C | 95 nM
2 | C=C(C[C@H](O)[C@H](CC1CCCCC1)NC(=O)C(CC(C)C)NC(=O)[C@H](Cc1ccccc1)NC(=O)OC(C)(C)C)C(=O)NCC(C)C (stereo not given in full) | 6 nM
3 | C=CCCCC(C[C@@H](O)[C@H](Cc1ccccc1)NC(=O)OC(C)(C)C)C(=O)N[C@@H](CC1CCCCC1)[C@@H](O)[C@@H](CO)CC(C)C (stereo not given in full) | 12 nM
4 | C=C(C[C@H](O)[C@H](CC1CCCCC1)NC(=O)C(CCCC)NC(=O)[C@H](Cc1ccccc1)NC(=O)OC(C)(C)C)C(=O)NCC(C)C (mixture of isomers) | 2 nM
5 | C=C(C[C@H](O)[C@H](CC1CCCCC1)NC(=O)C(Cc1c[nH]cn1)NC(=O)[C@H](Cc1ccccc1)NC(=O)OC(C)(C)C)C(=O)NCC(C)C (stereo not given in full) | 2 nM
6 | CC(C)C[C@H](C[C@@H](O)[C@H](Cc1ccccc1)NC(=O)OC(C)(C)C)C(=O)N[C@@H](CC1CCCCC1)[C@@H](O)[C@@H](CO)CC(C)C | 6 nM
7 | C=C(C[C@H](O)[C@H](CC1CCCCC1)NC(=O)[C@@H](C[C@H](O)[C@H](Cc1ccccc1)NC(=O)OC(C)(C)C)Cn1ccnn1)C(=O)NCC(C)C | 2700 nM
8 | C=C(C[C@H](O)[C@H](CC1CCCCC1)NC[C@H](C)C[C@@H](O)[C@H](Cc1ccccc1)NC(=O)OC(C)(C)C)C(=O)NCC(C)C | > 10000 nM
9 | C=C(C[C@H](O)[C@H](CC1CCCCC1)NC(=O)C(C)NC(=O)[C@H](Cc1ccccc1)NC(=O)OC(C)(C)C)C(=O)NCC(C)C (stereo not given in full) | 10 nM

More lines, now with the values ahead:

Row | IC50 | Structure (SMILES)
10 | 1 nM | C=CCCC[C@H](C[C@@H](O)[C@H](Cc1ccccc1)NC(=O)OC(C)(C)C)C(=O)N[C@@H](CC1CCCCC1)[C@@H](O)CC(=C)C(=O)NCC(C)C
11 | 19 nM | C=C(C[C@H](O)[C@H](CC1CCCCC1)NC(=O)C(CCCCC)CC(O)[C@H](Cc1ccccc1)NC(=O)OC(C)(C)C)C(=O)NCC(C)C (stereo not given in full)
12 | 18 nM | C=CCCCC(NC(=O)[C@H](Cc1ccccc1)NC(=O)OC(C)(C)C)C(=O)N[C@@H](CC1CCCCC1)[C@@H](O)CC(=C)C(=O)NCC(C)C (mixture of isomers)
13 | 25 nM | C=C(C[C@H](O)[C@H](CC1CCCCC1)NC(=O)C(CC(C)C)CC(O)[C@H](Cc1ccccc1)NC(=O)OC(C)(C)C)C(=O)NCC(C)C (stereo not given in full)
14 | 20 nM | C=C(C[C@H](O)[C@H](CC1CCCCC1)NC(=O)C(C)CC(O)[C@H](Cc1ccccc1)NC(=O)OC(C)(C)C)C(=O)NCC(C)C (single isomer, unassigned)
15 | 5.5 nM | C=C(C[C@H](O)[C@H](CC1CCCCC1)NC(=O)C(CCCC)CC(O)[C@H](Cc1ccccc1)NC(=O)OC(C)(C)C)C(=O)NCC(C)C (stereo not given in full)
16 | 20 nM | C=C(C[C@H](O)[C@H](CC1CCCCC1)NC(=O)[C@H](C)C[C@@H](O)[C@H](Cc1ccccc1)NC(=O)OC(C)(C)C)C(=O)NCC(C)C
17 | 70 nM | C=C(C[C@H](O)[C@H](CC1CCCCC1)NC(=O)C(CCCCCC)CC(O)[C@H](Cc1ccccc1)NC(=O)OC(C)(C)C)C(=O)NCC(C)C (stereo not given in full)
18 | 3000 nM | C=C(C[C@H](O)[C@H](CC1CCCCC1)NC(=O)[C@H](C)C[C@H](O)[C@H](Cc1ccccc1)NC(=O)OC(C)(C)C)C(=O)NCC(C)C
19 | 100 nM | C=C(C[C@H](O)[C@H](CC1CCCCC1)NC(=O)[C@@H](C)C[C@@H](O)[C@H](Cc1ccccc1)NC(=O)OC(C)(C)C)C(=O)NCC(C)C
20 | 8 nM | C=CCCC[C@@H](C[C@@H](O)[C@H](Cc1ccccc1)NC(=O)OC(C)(C)C)C(=O)N[C@@H](CC1CCCCC1)[C@@H](O)CC(=C)C(=O)NCC(C)C
